Measurements from ChEMBL document CHEMBL2046336, “Structure-activity relationships of saponin derivatives: a series of entry inhibitors for highly pathogenic H5N1 influenza virus” (Eur J Med Chem, 2012).
pIC50: −log10 of the molar value. Active and inactive are the calls of the source. No cut-off for these calls is given here.

Tests used:
Type in all cases: cell-based
[1] = Inhibition of Influenza A virus (A/Viet Nam/1203/2004(H5N1)) hemagglutininin-mediated viral entry into human A549 cells after 48 hrs postinfection by luminometric analysis
Procedure, shortened: (§1)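 A549 cells seeded at 5 × 10⁴ per well; test compounds added 15 min before HIV-luc pseudovirions bearing the H5N1 HA (Qinghai or Viet Nam strain) or VSV-G envelope, then incubated. Pseudovirion supernatants were filtered and used directly for infection.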

[2] = Inhibition of Influenza A virus (A/Bar-headed Goose/Qinghai/59/05(H5N1)) hemagglutininin-mediated viral entry into human A549 cells after 48 hrs postinfection by luminometric analysis; procedure, shortened: as §1
A549 [3] = assay: Inhibition of Vesicular stomatitis virus envelope glycoprotein-mediated viral entry into human A549 cells after 48 hrs postinfection by luminometric analysis; procedure, shortened: as §1
A549 [4] = assay: Cytotoxicity against human A549 cells after 48 hrs; settings: a549, 48 h

C[C@@H]1CC[C@@]2(OC1)O[C@H]1C[C@H]3[C@@H]4C[C@H](O)[C@H]5C[C@@H](O)CC[C@]5(C)[C@H]4CC[C@]3(C)[C@H]1[C@@H]2C [CHLOROGENIN]
pIC50 [1]: < 4.30
pIC50 [2]: < 4.30

C[C@@H]1CC[C@@]2(OC1)O[C@H]1C[C@H]3[C@@H]4C[C@@H](O)[C@H]5C[C@@H](O[C@@H]6O[C@H](CO)[C@@H](O[C@@H]7O[C@@H](C)[C@H](O)[C@@H](O)[C@H]7O)[C@H](O)[C@H]6O[C@@H]6O[C@@H](C)[C@H](O)[C@@H](O)[C@H]6O)CC[C@]5(C)[C@H]4CC[C@]3(C)[C@H]1[C@@H]2C
inhibition (A549 [3]): inactive
pIC50 [1]: 4.96
Activity (A549 [4]): Non-toxic
pIC50 [2]: 4.74

C[C@@H]1CC[C@@]2(OC1)O[C@H]1C[C@H]3[C@@H]4CC(=O)[C@H]5C[C@@H](O[C@@H]6O[C@H](CO)[C@@H](O[C@@H]7O[C@@H](C)[C@H](O)[C@@H](O)[C@H]7O)[C@H](O)[C@H]6O[C@@H]6O[C@@H](C)[C@H](O)[C@@H](O)[C@H]6O)CC[C@]5(C)[C@H]4CC[C@]3(C)[C@H]1[C@@H]2C
inhibition (A549 [3]): inactive
pIC50 [1]: 4.92
Activity (A549 [4]): Non-toxic
pIC50 [2]: 4.70

CC(=O)O[C@H]1C[C@@H]2[C@H](CC[C@]3(C)[C@@H]4[C@H](C[C@@H]23)O[C@]2(CC[C@@H](C)CO2)[C@H]4C)[C@@]2(C)CC[C@H](O[C@@H]3O[C@H](CO)[C@@H](O[C@@H]4O[C@@H](C)[C@H](O)[C@@H](O)[C@H]4O)[C@H](O)[C@H]3O[C@@H]3O[C@@H](C)[C@H](O)[C@@H](O)[C@H]3O)C[C@H]12
inhibition (A549 [3]): inactive
pIC50 [1]: 5.03
Activity (A549 [4]): Non-toxic
pIC50 [2]: 5.12

CO[C@@H]1[C@@H](O)[C@H](C)O[C@@H](O[C@H]2[C@H](O[C@H]3CC[C@@]4(C)[C@H](C3)[C@@H](O)C[C@@H]3[C@@H]4CC[C@]4(C)[C@@H]5[C@H](C[C@@H]34)O[C@]3(CC[C@@H](C)CO3)[C@H]5C)O[C@H](CO)[C@@H](O[C@@H]3O[C@@H](C)[C@H](O)[C@@H](OC)[C@H]3O)[C@@H]2O)[C@@H]1O
inhibition (A549 [3]): inactive
pIC50 [1]: 4.80
Activity (A549 [4]): Non-toxic
pIC50 [2]: 4.55

C[C@@H]1CC[C@@]2(OC1)O[C@H]1C[C@H]3[C@@H]4C[C@H](O)[C@H]5C[C@@H](O[C@@H]6O[C@H](CO)[C@@H](O[C@@H]7OC[C@H](O)[C@H](O)[C@H]7O)[C@H](O)[C@H]6O[C@@H]6OC[C@H](O)[C@H](O)[C@H]6O)CC[C@]5(C)[C@H]4CC[C@]3(C)[C@H]1[C@@H]2C
inhibition (A549 [3]): inactive
pIC50 [1]: < 4.30
Activity (A549 [4]): Non-toxic
pIC50 [2]: < 4.30

CO[C@@H]1[C@@H](O[C@@H]2O[C@@H](C)[C@H](O)[C@@H](O)[C@H]2O)[C@H](O[C@H]2CC[C@@]3(C)[C@H](C2)[C@@H](O)C[C@@H]2[C@@H]3CC[C@]3(C)[C@@H]4[C@H](C[C@@H]23)O[C@]2(CC[C@@H](C)CO2)[C@H]4C)O[C@H](CO)[C@H]1O[C@@H]1O[C@@H](C)[C@H](O)[C@@H](O)[C@H]1O
inhibition (A549 [3]): inactive
pIC50 [1]: 4.89
Activity (A549 [4]): Non-toxic
pIC50 [2]: 4.60

C[C@@H]1CC[C@@]2(OC1)O[C@H]1C[C@H]3[C@@H]4C[C@H](O[C@@H]5O[C@@H](C)[C@H](O)[C@@H](O)[C@H]5O)[C@H]5C[C@@H](O[C@@H]6O[C@H](CO)[C@@H](O[C@@H]7O[C@@H](C)[C@H](O)[C@@H](O)[C@H]7O)[C@H](O)[C@H]6O[C@@H]6O[C@@H](C)[C@H](O)[C@@H](O)[C@H]6O)CC[C@]5(C)[C@H]4CC[C@]3(C)[C@H]1[C@@H]2C
inhibition (A549 [3]): inactive
pIC50 [1]: < 4.30
Activity (A549 [4]): Non-toxic
pIC50 [2]: < 4.30

CO[C@H]1[C@H](O[C@H]2[C@H](O[C@H]3CC[C@@]4(C)[C@H](C3)[C@@H](O)C[C@@H]3[C@@H]4CC[C@]4(C)[C@@H]5[C@H](C[C@@H]34)O[C@]3(CC[C@@H](C)CO3)[C@H]5C)O[C@H](CO)[C@@H](O[C@@H]3O[C@@H](C)[C@H](O)[C@@H](O)[C@H]3OC)[C@@H]2O)O[C@@H](C)[C@H](O)[C@H]1O
inhibition (A549 [3]): inactive
pIC50 [1]: 4.82
Activity (A549 [4]): Non-toxic
pIC50 [2]: 4.51

CO[C@@H]1[C@@H](O)[C@@H](O)[C@H](O[C@H]2[C@H](O[C@H]3CC[C@@]4(C)[C@H](C3)[C@@H](O)C[C@@H]3[C@@H]4CC[C@]4(C)[C@@H]5[C@H](C[C@@H]34)O[C@]3(CC[C@@H](C)CO3)[C@H]5C)O[C@H](CO)[C@@H](O[C@@H]3O[C@@H](C)[C@H](OC)[C@@H](O)[C@H]3O)[C@@H]2O)O[C@H]1C
inhibition (A549 [3]): inactive
pIC50 [1]: 4.62
Activity (A549 [4]): Non-toxic

C[C@@H]1O[C@@H](O[C@H]2[C@H](O)[C@@H](O[C@@H]3O[C@@H](C)[C@H](O)[C@@H](O)[C@H]3O)C(O)O[C@@H]2CO)[C@H](O)[C@H](O)[C@H]1O (some centres not stated) [CHACOTRIOSE]
inhibition (A549 [3]): inactive
pIC50 [1]: < 4.30
Activity (A549 [4]): Non-toxic
pIC50 [2]: < 4.30

COC(=O)[C@]12CC[C@@H](C)[C@H](C)[C@H]1C1=CC[C@@H]3[C@@]4(C)CC[C@H](O[C@@H]5O[C@H](CO)[C@@H](O[C@@H]6O[C@@H](C)[C@H](O)[C@@H](O)[C@H]6O)[C@H](O)[C@H]5O[C@@H]5O[C@@H](C)[C@H](O)[C@@H](O)[C@H]5O)C(C)(C)[C@@H]4CC[C@@]3(C)[C@]1(C)CC2
inhibition (A549 [3]): inactive
pIC50 [1]: 5.07
Activity (A549 [4]): Non-toxic
pIC50 [2]: 5.22

COC[C@H]1O[C@@H](O[C@H]2CC[C@@]3(C)[C@H](C2)[C@@H](O)C[C@@H]2[C@@H]3CC[C@]3(C)[C@@H]4[C@H](C[C@@H]23)O[C@]2(CC[C@@H](C)CO2)[C@H]4C)[C@H](O[C@@H]2O[C@@H](C)[C@H](O)[C@@H](O)[C@H]2O)[C@@H](O)[C@@H]1O[C@@H]1O[C@@H](C)[C@H](O)[C@@H](O)[C@H]1O
inhibition (A549 [3]): inactive
pIC50 [1]: 5.05
Activity (A549 [4]): Non-toxic
pIC50 [2]: 4.92

CCS[C@@H]1O[C@H](CO)[C@@H](O[C@@H]2O[C@@H](C)[C@H](O)[C@@H](O)[C@H]2O)[C@H](O)[C@H]1O[C@@H]1O[C@@H](C)[C@H](O)[C@@H](O)[C@H]1O
inhibition (A549 [3]): inactive
pIC50 [1]: < 4.30
Activity (A549 [4]): Non-toxic
pIC50 [2]: < 4.30

C[C@@H]1CC[C@@]2(OC1)O[C@H]1C[C@H]3[C@@H]4C[C@H](O)[C@H]5C[C@@H](O[C@@H]6O[C@H](CO)[C@@H](O[C@@H]7O[C@@H](C)[C@H](O)[C@@H](O)[C@H]7O)[C@H](O)[C@H]6O[C@@H]6O[C@@H](C)[C@H](O)[C@@H](O)[C@H]6O)CC[C@]5(C)[C@H]4CC[C@]3(C)[C@H]1[C@@H]2C
inhibition (A549 [3]): inactive
pIC50 [1]: 5.11
Activity (A549 [4]): Non-toxic
pIC50 [2]: 5.14
